Test results taken from ChEMBL document CHEMBL4257590, “Semisynthesis of Platensimycin Derivatives with Antibiotic Activities in Mice via Suzuki-Miyaura Cross-Coupling Reactions” (J Med Chem, 2018).
In brackets after ≈: the same amount, converted by molar mass. Activity calls are given as the source filed them. No cut-off for these calls is given here.

Experiments:
Staphylococcus aureus [1] = assay: Antibacterial activity against methicillin-sensitive Staphylococcus aureus isolate 2 after 16 hrs by agar dilution method; type: functional; conditions: isolate 2, 16 h
Procedure, shortened: (§1)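 Agar dilution in LB agar with compound (from methanol solutions) at final 0.5–64 μg/ml per plate. Strains grown 16 h at 37 °C, 250 rpm in LB broth, adjusted to OD600 0.25±0.05, diluted 10^4-fold; 2 μl spotted per plate, incubated 16 h at 37 °C. MIC = lowest concentration with no visible colonies; at least two independent experiments. Linezolid and PTM as controls.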

Staphylococcus aureus [2] = assay: Antibacterial activity against methicillin-resistant Staphylococcus aureus isolate 4 after 16 hrs by agar dilution method; type: functional; conditions: isolate 4, 16 h; procedure, shortened: as §1
Staphylococcus aureus [3] = assay: Antibacterial activity against methicillin-sensitive Staphylococcus aureus isolate 1 after 16 hrs by agar dilution method; type: functional; conditions: isolate 1, 16 h; procedure, shortened: as §1
Staphylococcus aureus [4] = assay: Antibacterial activity against methicillin-resistant Staphylococcus aureus isolate 6 after 16 hrs by agar dilution method; type: functional; conditions: isolate 6, 16 h; procedure, shortened: as §1
Staphylococcus aureus [5] = assay: Antibacterial activity against methicillin-resistant Staphylococcus aureus isolate 3 after 16 hrs by agar dilution method; type: functional; conditions: isolate 3, 16 h; procedure, shortened: as §1
Staphylococcus aureus [6] = assay: Antibacterial activity against methicillin-resistant Staphylococcus aureus isolate 5 after 16 hrs by agar dilution method; type: functional; conditions: isolate 5, 16 h; procedure, shortened: as §1
Staphylococcus aureus [7] = assay: Antibacterial activity against Staphylococcus aureus ATCC 29213 after 16 hrs by agar dilution method; type: functional; conditions: ATCC 29213, 16 h; procedure, shortened: as §1
Mus musculus = assay: Toxicity in C57BL/6J mouse infected with methicillin-resistant Staphylococcus aureus assessed as effect on mouse body weight at 10 mg/kg, ip administered 1 and 5 hrs postinfection and measured for 7 days; type: organism-based; conditions: in vivo, 168 h
Procedure, shortened: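 Lethal peritonitis: female C57BL/6J mice, 6–8 weeks, 18–21 g, infected ip with 2 × 10^7 CFU MRSA in 0.5 ml saline with 5% (w/v) mucin. Treated ip 0.2 mL/mouse at 1 and 5 h post-infection (n = 5/group): 50 mg/kg at 5 mg/mL in 12.5% DMSO vehicle, or 10 mg/kg at 1 mg/mL in 2.5% DMSO/30% propanediol/30% PEG400/37.5% saline; vancomycin in saline, saline control. Checked twice daily for survival and body weight over 7 days.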

Staphylococcus aureus [8] = assay: Antibacterial activity against methicillin-resistant Staphylococcus aureus infected in C57BL/6J mouse assessed as reduction in bacterial load in blood at 50 mg/kg, ip administered 1 and 5 hrs postinfection and measured at 12 hrs post bacterial infection; type: functional, organism-based
Procedure, shortened: (§2)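 Female C57BL/6J mice, 6–8 weeks, 18–21 g, infected ip with 2 × 10^7 CFU MRSA in 0.2 ml saline with 5% hog gastric mucin. Dosed ip 50 mg/kg at 1 and 5 h post-infection; test agents at 5 mg/mL in 12.5% DMSO/30% propanediol/30% PEG400/27.5% saline, vancomycin in saline, saline control. At 12 h blood and homogenized kidneys plated on LB agar overnight at 37 °C for CFU; n = 5, mean ± SEM, unpaired two-tailed t-test.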

Staphylococcus aureus [9] = assay: Antibacterial activity against methicillin-resistant Staphylococcus aureus infected in C57BL/6J mouse assessed as reduction in bacterial load in kidney at 50 mg/kg, ip administered 1 and 5 hrs postinfection and measured at 12 hrs post bacterial infection; type: functional, organism-based; procedure, shortened: as §2
Staphylococcus aureus [10] = assay: Antibacterial activity against methicillin-resistant Staphylococcus aureus after 18 hrs in presence of 10% human serum by resazurin dye-based assay; type: functional
Procedure, shortened: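 One clinical MRSA strain grown to exponential phase (OD600 = 0.5), diluted to 10^6 CFU/ml in Mueller-Hinton broth; 100 μl compound dilutions mixed with 100 μl bacteria with or without 10% human serum, 18 h at 37 °C. Resazurin (0.66 mM, 50 μl) then added and read visually.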

Row | Compound | MIC (Staphylococcus aureus [1]) | MIC (Staphylococcus aureus [2]) | MIC (Staphylococcus aureus [3]) | MIC (Staphylococcus aureus [4]) | MIC (Staphylococcus aureus [5]) | MIC (Staphylococcus aureus [6]) | MIC (Staphylococcus aureus [7]) | Activity (Mus musculus) | Activity (Staphylococcus aureus [8]) | Activity (Staphylococcus aureus [9]) | MIC (Staphylococcus aureus [10])
1 | Cc1ccccc1C1=C[C@]23C[C@@H]4C[C@H](O[C@@]4(C)C2)[C@H]3[C@](C)(CCC(=O)Nc2c(O)ccc(C(=O)O)c2O)C1=O | 16 µg/mL (≈ 30.1 µM) | 16 µg/mL (≈ 30.1 µM) | 8 µg/mL (≈ 15 µM) | 16 µg/mL (≈ 30.1 µM) | 16 µg/mL (≈ 30.1 µM) | 16 µg/mL (≈ 30.1 µM) | 8 µg/mL (≈ 15 µM) |  |  |  | 
2 | C[C@]12C[C@@]34C=C(c5ccccc5-c5ccccc5)C(=O)[C@@](C)(CCC(=O)Nc5c(O)ccc(C(=O)O)c5O)[C@@H]3[C@H](C[C@H]1C4)O2 | 8 µg/mL (≈ 13.5 µM) | 8 µg/mL (≈ 13.5 µM) | 8 µg/mL (≈ 13.5 µM) | 8 µg/mL (≈ 13.5 µM) | 8 µg/mL (≈ 13.5 µM) | 8 µg/mL (≈ 13.5 µM) | 4 µg/mL (≈ 6.74 µM) |  |  |  | 
3 | C[C@]12C[C@@]34C=C(c5cccc(OC(F)(F)F)c5)C(=O)[C@@](C)(CCC(=O)Nc5c(O)ccc(C(=O)O)c5O)[C@@H]3[C@H](C[C@H]1C4)O2 | 8 µg/mL (≈ 13.3 µM) | 8 µg/mL (≈ 13.3 µM) | 8 µg/mL (≈ 13.3 µM) | 8 µg/mL (≈ 13.3 µM) | 8 µg/mL (≈ 13.3 µM) | 8 µg/mL (≈ 13.3 µM) | 8 µg/mL (≈ 13.3 µM) |  |  |  | 
4 | C[C@]12C[C@@]34C=C(c5cc(Cl)cc(Cl)c5)C(=O)[C@@](C)(CCC(=O)Nc5c(O)ccc(C(=O)O)c5O)[C@@H]3[C@H](C[C@H]1C4)O2 | 8 µg/mL (≈ 13.6 µM) | 8 µg/mL (≈ 13.6 µM) | 8 µg/mL (≈ 13.6 µM) | 8 µg/mL (≈ 13.6 µM) | 8 µg/mL (≈ 13.6 µM) | 8 µg/mL (≈ 13.6 µM) | 8 µg/mL (≈ 13.6 µM) |  |  |  | 
5 | CN[C@H](CC(C)C)C(=O)N[C@H]1C(=O)N[C@@H](CC(N)=O)C(=O)N[C@H]2C(=O)N[C@H]3C(=O)N[C@H](C(=O)N[C@H](C(=O)O)c4cc(O)cc(O)c4-c4cc3ccc4O)[C@H](O)c3ccc(c(Cl)c3)Oc3cc2cc(c3O[C@@H]2O[C@H](CO)[C@@H](O)[C@H](O)[C@H]2O[C@H]2C[C@](C)(N)[C@H](O)[C@H](C)O2)Oc2ccc(cc2Cl)[C@H]1O [VANCOMYCIN] |  |  |  |  |  |  |  | Non-Toxic | Active | Active | 
6 | Cc1cccc(C2=C[C@]34C[C@@H]5C[C@H](O[C@@]5(C)C3)[C@H]4[C@](C)(CCC(=O)Nc3c(O)ccc(C(=O)O)c3O)C2=O)c1 | 4 µg/mL (≈ 7.52 µM) | 8 µg/mL (≈ 15 µM) | 4 µg/mL (≈ 7.52 µM) | 8 µg/mL (≈ 15 µM) | 8 µg/mL (≈ 15 µM) | 8 µg/mL (≈ 15 µM) | 8 µg/mL (≈ 15 µM) |  |  |  | 
7 | C[C@]12C[C@@]34C=C(c5ccccc5)C(=O)[C@@](C)(CCC(=O)Nc5c(O)ccc(C(=O)O)c5O)[C@@H]3[C@H](C[C@H]1C4)O2 | 16 µg/mL (≈ 30.9 µM) | 16 µg/mL (≈ 30.9 µM) | 16 µg/mL (≈ 30.9 µM) | 16 µg/mL (≈ 30.9 µM) | 16 µg/mL (≈ 30.9 µM) | 16 µg/mL (≈ 30.9 µM) | 16 µg/mL (≈ 30.9 µM) |  |  |  | 
8 | C[C@]12C[C@@]34C=C(c5ccc(-c6ccccc6)cc5)C(=O)[C@@](C)(CCC(=O)Nc5c(O)ccc(C(=O)O)c5O)[C@@H]3[C@H](C[C@H]1C4)O2 | 8 µg/mL (≈ 13.5 µM) | 8 µg/mL (≈ 13.5 µM) | 8 µg/mL (≈ 13.5 µM) | 8 µg/mL (≈ 13.5 µM) | 8 µg/mL (≈ 13.5 µM) | 8 µg/mL (≈ 13.5 µM) | 4 µg/mL (≈ 6.74 µM) |  |  |  | 
9 | COc1ccccc1C1=C[C@]23C[C@@H]4C[C@H](O[C@@]4(C)C2)[C@H]3[C@](C)(CCC(=O)Nc2c(O)ccc(C(=O)O)c2O)C1=O | 16 µg/mL (≈ 29.2 µM) | 16 µg/mL (≈ 29.2 µM) | 8 µg/mL (≈ 14.6 µM) | 16 µg/mL (≈ 29.2 µM) | 16 µg/mL (≈ 29.2 µM) | 16 µg/mL (≈ 29.2 µM) | 8 µg/mL (≈ 14.6 µM) |  |  |  | 
10 | C[C@]12C[C@@]34C=CC(=O)[C@@](C)(CCC(=O)Nc5c(O)ccc(C(=O)O)c5O)[C@@H]3[C@H](C[C@H]1C4)O2 | 0.5 µg/mL (≈ 1.13 µM) | 1 µg/mL (≈ 2.27 µM) | 0.5 µg/mL (≈ 1.13 µM) | 1 µg/mL (≈ 2.27 µM) | 0.5 µg/mL (≈ 1.13 µM) | 1 µg/mL (≈ 2.27 µM) | 0.5 µg/mL (≈ 1.13 µM) |  | Active | Active | 8 µg/mL
